Data as given in ChEMBL document CHEMBL1123290, “Synthesis, antimalarial activity, and quantitative structure-activity relationships of tebuquine and a series of related 5-[(7-chloro-4-quinolinyl)amino]-3-[(alkylamino)methyl] [1,1'-biphenyl]-2-ols and N omega-oxides” (1986).

How the values were obtained:
Format in all cases: functional
Plasmodium berghei [1] = assay: Change in mean survival time for control (average 6.2 days) versus treated mice (Mus musculus) 72 hrs after 640 mg/kg subcutaneous dose
Mus musculus [2] = assay: Antimalarial activity, administered as a single subcutaneous dose of 640 mg/kg, 72 hrs post infection measured as number of mice (Mus musculus) surviving at 60 days post infection
Method in brief: (§1)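 Mice were infected with a normal drug-sensitive Plasmodium berghei strain. At 72 h postinfection each received one subcutaneous dose of compound dissolved or suspended in peanut oil, in five-mouse groups per dose. The read-out was the number of mice alive at 60 days postinfection, which were scored as cured.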

Mus musculus [3] = assay: Antimalarial activity, administered as a single subcutaneous dose of 80 mg/kg, 72 hrs post infection measured as number of mice (Mus musculus) surviving at 60 days post infection; method in brief: as §1
Mus musculus [4] = assay: Antimalarial activity, administered as a single subcutaneous dose of 40 mg/kg, 72 hrs post infection measured as number of mice (Mus musculus) surviving at 60 days post infection; method in brief: as §1
Plasmodium berghei [5] = assay: Change in mean survival time for control (average 6.2 days) versus treated mice (Mus musculus) 72 hrs after 10 mg/kg subcutaneous dose
Plasmodium berghei [6] = assay: Change in mean survival time for control (average 6.2 days) versus treated mice (Mus musculus) 72 hrs after 5 mg/kg subcutaneous dose
Plasmodium berghei [7] = assay: Antimalarial activity in primary screen
Plasmodium berghei [8] = assay: Antimalarial activity as 60-day survivors in Plasmodium berghei infected mice (Mus musculus) after single 160mg/kg subcutaneous dose 72 hr post infection; method in brief: as §1
Plasmodium berghei [9] = assay: Antimalarial activity as 60-day survivors in infected mice (Mus musculus) after single 320mg/kg subcutaneous dose 72 hr post infection; method in brief: as §1
Plasmodium berghei [10] = assay: Change in mean survival time for control (average 6.2 days) versus treated mice (Mus musculus) 72 hrs after 20 mg/kg subcutaneous dose
Plasmodium berghei [11] = assay: Difference in mean survival time in mice (Mus musculus) (control = 6.2 days) after single 40mg/kg subcutaneous dose 72hr post infection
Plasmodium berghei [12] = assay: Change in mean survival time for control (average 6.2 days) versus treated mice (Mus musculus) 72 hrs after […] subcutaneous dose
Plasmodium berghei [13] = assay: Change in mean survival time for control (average 6.2 days) versus treated mice (Mus musculus) 72 hrs after […] subcutaneous dose
Plasmodium berghei [14] = assay: Change in mean survival time for control (average 6.2 days) versus treated mice (Mus musculus) 72 hrs after 160 mg/kg subcutaneous dose
Plasmodium berghei [15] = assay: Change in mean survival time for control (average of 6.2 days) versus treated mice (Mus musculus) 72 hrs after 80 mg/kg subcutaneous dose
Plasmodium berghei [16] = assay: Change in mean survival time for control (average 6.2 days) versus treated mice (Mus musculus) 72 hrs after 320 mg/kg subcutaneous dose

Row | Compound | Delta MST (Plasmodium berghei [1]) | No. of mice cured (Mus musculus [2]) | No. of mice cured (Mus musculus [3]) | No. of mice cured (Mus musculus [4]) | Delta MST (Plasmodium berghei [5]) [days] | Delta MST (Plasmodium berghei [6]) [days] | ED30 (Plasmodium berghei [7]) [mg/kg] | No. of mice cured (Plasmodium berghei [8]) | No. of mice cured (Plasmodium berghei [9]) | Delta MST (Plasmodium berghei [10]) [days] | Delta MST (Plasmodium berghei [11]) [days] | Delta MST (Plasmodium berghei [12]) [days] | Delta MST (Plasmodium berghei [13]) [days] | Delta MST (Plasmodium berghei [14]) [days] | Delta MST (Plasmodium berghei [15]) [days] | Delta MST (Plasmodium berghei [16]) [days]
1 | CCN(CC)Cc1cc(Nc2ccnc3cc(Cl)ccc23)cc(-c2ccc(Cl)c(Cl)c2)c1O | 10.9 days | 3 | 4 | 3 | 0.9 | 0.1 | 22.7 | 4 | 5 | 15.7 | 23.7 | -0.3 | -0.1 | 21.4 | 33.4 | –
2 | CCN(CC)Cc1cc(Nc2ccnc3cc(Cl)ccc23)cc(-c2ccccc2OC)c1O | – | 5 | 2 | – | 2.6 | 0.4 | 74 | 2 | 2 | 6.2 | 9.4 | 0.2 | -0.2 | 18.9 | 14.9 | 37.9
3 | CCN(CC)Cc1cc(Nc2ccnc3cc(Cl)ccc23)cc(CN(CC)CC)c1O [CYLCLOQUINE] | – | 5 | 2 | – | 11.5 | – | – | 4 | 5 | 15.1 | 19.1 | – | – | – | – | –
4 | Oc1c(CN2CCCC2)cc(Nc2ccnc3cc(Cl)ccc23)cc1-c1ccc(Cl)c(Cl)c1 | 33.9 days | 3 | 1 | – | 0.1 | – | – | 4 | 3 | 8.3 | 18.5 | -0.1 | -0.1 | – | 30.2 | 25.9
5 | CCN(CC)Cc1cc(Nc2ccnc3cc(Cl)ccc23)cc(-c2ccccc2C(F)(F)F)c1O | 20.7 days | 4 | 1 | 1 | 3.1 | 1.1 | 34.7 | 5 | 4 | 12.5 | 18.5 | -0.3 | 0.3 | – | 25.5 | 30.7
6 | CCN(CC)Cc1cc(Nc2ccnc3cc(Cl)ccc23)cc(-c2ccc(O)cc2)c1O | 4.1 days | 1 | – | – | – | – | 320 | – | 2 | -0.2 | 0.8 | – | – | 6.8 | 4.8 | 3.8
7 | CCN(CC)Cc1cc(Nc2ccnc3cc(Cl)ccc23)cc(-c2ccc(SC)cc2)c1O | 13.6 days | 4 | – | – | 1.3 | 0.5 | 151 | – | 2 | 6.7 | 9.1 | 0.1 | 0.5 | 19.2 | 10 | 25.3
8 | CCN(CC)Cc1cc(Nc2ccnc3cc(Cl)ccc23)cc(-c2ccc(OC)cc2)c1O | – | 5 | 1 | – | 2.9 | 1.3 | 112 | 2 | 3 | 4.3 | 7.3 | 0.1 | 0.5 | 16.1 | 12.4 | 28.9
9 | CCN(CC)Cc1cc(Nc2ccnc3cc(Cl)ccc23)cc(-c2cccc3ccccc23)c1O | 8.1 days | 2 | – | – | 0.7 | -0.3 | 4200 | – | 1 | 0.3 | 2.3 | -0.1 | 0.1 | 6.6 | 5.8 | 11.2
10 | CCN(CC)Cc1cc(Nc2ccnc3cc(Cl)ccc23)cc(-c2ccc(F)cc2)c1O | 14.8 days | – | – | 2 | – | – | 8.8 | – | – | – | 13.4 | – | – | 12.8 | – | –
11 | Oc1c(CNC23CC4CC(CC(C4)C2)C3)cc(Nc2ccnc3cc(Cl)ccc23)cc1-c1ccc(Cl)cc1 | 19 days | 2 | 4 | – | 0.1 | -0.3 | – | 4 | 5 | 7.5 | 18.5 | -0.3 | -0.5 | 39 | 23 | –
12 | CCCCN(CCCC)Cc1cc(Nc2ccnc3cc(Cl)ccc23)cc(-c2ccc(Cl)cc2)c1O | 34.4 days | 3 | – | – | 2 | 0.2 | – | – | – | 4.6 | 8.2 | 0.2 | 0.4 | 17 | 12.6 | 24
13 | CCN(CC)Cc1cc(Nc2ccnc3cc(Cl)ccc23)cc(-c2ccc(OC)c(OC)c2)c1O | 13.1 | 1 | – | – | – | – | 927 | – | – | 1.2 | 3.8 | – | – | 8.6 | 5.4 | 12
14 | CCN(CC)Cc1cc(Nc2ccnc3cc(Cl)ccc23)cc(-c2ccccc2F)c1O | – | 5 | – | 1 | 12.8 | 4.4 | 26.8 | 2 | 5 | 16.4 | 18.4 | 0.4 | 0 | 33.1 | 26.2 | –
15 | CCN(CC)Cc1cc(Nc2ccnc3cc(Cl)ccc23)cc(-c2ccccn2)c1O | 25.3 days | 3 | – | – | – | – | 160 | – | 3 | 2.6 | 3.8 | – | – | 11.2 | 7.8 | 15.8
16 | CCN(CC)Cc1cc(Nc2ccnc3cc(Cl)ccc23)ccc1O.Cl | – | 5 | 2 | – | 5.7 | – | – | 5 | 5 | 8.3 | 11.9 | – | – | – | – | –
17 | CCN(CC)Cc1cc(Nc2ccnc3cc(Cl)ccc23)cc(-c2ccc(C)cc2)c1O | 20.5 days | – | – | – | 1.6 | 0.4 | 1530 | – | – | 3.3 | 4.5 | 0.4 | 0.4 | 9.7 | 6.5 | 14.5
18 | CCN(CC)Cc1cc(Nc2ccnc3cc(Cl)ccc23)cc(-c2cc(OC)ccc2OC)c1O | 8.6 days | – | – | – | – | – | 9680 | – | – | 0 | 3.8 | – | – | 4 | 3.6 | 8.8
19 | CCN(CC)Cc1cc(Nc2cc[n+]([O-])c3cc(Cl)ccc23)ccc1O | – | 3 | – | – | – | – | – | 3 | 5 | – | – | – | – | – | – | –
20 | CCN(CC)Cc1cc(Nc2ccnc3cc(Cl)ccc23)cc(-c2ccncc2)c1O | 25 days | 2 | 1 | – | 2.1 | 1.9 | 89 | 1 | 1 | 5.5 | 9.3 | 0.5 | -0.1 | 21.7 | 11.5 | 21.2
21 | CC(C)(C)NCc1cc(C(C)(C)C)cc(-c2ccc(Cl)cc2)c1O | – | 5 | – | – | – | – | – | 5 | 5 | 5.1 | 12.9 | – | – | – | 15.7 | –
